From ChEMBL document CHEMBL1125632, “Synthesis and copper-dependent antimycoplasmal activity of amides and amidines derived from 2-amino-1,10-phenanthroline” (1991)
In brackets after ≈: the same amount, converted by molar mass.

Experiments:
[1] = test system: Mycoplasmoides gallisepticum; test: Minimum inhibitory concentration measured against Mycoplasma gallisepticum K514 in the absence of extra copper; type: functional
Procedure, shortened: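 M. gallisepticum K514 grown in modified Adler medium (peptone, yeast extract, glucose, heat-inactivated horse serum, benzylpenicillin, phenol red, pH 8.0). No added copper. Compounds dissolved in DMSO (final 1.25%) and tested as serial 2-fold dilutions in duplicate, 3 nM to 100 μM. Tubes with 3 mL medium received 1 mL fresh culture and were held 24 h at 37 °C. MIC is the lowest concentration giving no indicator colour change.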

[2] = test system: Mycoplasmoides gallisepticum; test: Minimum inhibitory concentration measured against Mycoplasma gallisepticum K514 in the presence of extra copper; type: functional
Procedure, shortened: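 M. gallisepticum K514 grown in modified Adler medium (peptone, yeast extract, glucose, horse serum, benzylpenicillin, phenol red, pH 8.0) with CuSO4 at 40 μM final. Compounds in DMSO (1.25% final), serial 2-fold dilutions in duplicate over 3 nM–100 μM. 3 mL medium plus 1 mL fresh culture, incubated 24 h at 37 °C. MIC is the lowest concentration with no phenol-red colour change.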

MIC [1] | MIC [2] | Compound
> 100 µM | 0.75 µM | CCCCc1ccc2ccc3ccc(NC(=O)c4ccc(Cl)cc4)nc3c2n1
> 100 µM | 0.37 µM | CCCCCCCCCC(=O)Nc1ccc2ccc3cccnc3c2n1
> 100 µM | 0.37 µM | CCCCc1ccc2ccc3ccc(NC(=O)c4ccc(C)cc4)nc3c2n1
> 100 µM | 0.05 µM | O=C(Nc1ccc2ccc3ccc(NC(=O)c4ccccc4)nc3c2n1)c1ccccc1
> 100 µM | 0.8 µM | Nc1ccc2ccc3ccc(N)nc3c2n1
0.1 µM (≈ 0.0916 µg/mL) | 0.1 µM | CC[C@H]1OC(=O)C[C@@H](O)[C@H](C)[C@@H](O[C@@H]2O[C@H](C)[C@@H](O[C@H]3C[C@@](C)(O)[C@@H](O)[C@H](C)O3)[C@H](N(C)C)[C@H]2O)[C@@H](CC=O)C[C@@H](C)C(=O)/C=C/C(C)=C/[C@@H]1CO[C@@H]1O[C@H](C)[C@@H](O)[C@@H](OC)[C@H]1OC [TYLOSIN]
> 100 µM | 0.23 µM | CCCCC(CC)C(=O)Nc1ccc2ccc3cccnc3c2n1 (configuration not stated)
> 100 µM | 0.023 µM | O=C(Nc1ccc2ccc3cccnc3c2n1)c1ccc(Cl)cc1
> 100 µM | 0.023 µM | O=C(Nc1ccc2ccc3cccnc3c2n1)c1ccccc1
> 100 µM | 1.5 µM | CCCCc1ccc2ccc3ccc(NC(=O)c4ccc(Cl)c(Cl)c4)nc3c2n1
> 100 µM | 0.2 µM | N=C(Nc1ccc2ccc3cccnc3c2n1)c1ccc(Cl)c(Cl)c1
> 100 µM | 0.2 µM | CCCCc1ccc2ccc3ccc(NC(=O)c4ccccc4)nc3c2n1
> 100 µM | 3.1 µM | Nc1ccc2ccc3cccnc3c2n1
> 100 µM | 0.095 µM | O=C(Nc1ccc2ccc3cccnc3c2n1)c1ccc(Cl)c(Cl)c1
> 100 µM | 0.2 µM | N=C(Nc1ccc2ccc3cccnc3c2n1)c1ccccc1
> 100 µM | 0.046 µM | COc1ccc(C(=O)Nc2ccc3ccc4cccnc4c3n2)cc1
> 100 µM | 0.2 µM | N=C(Nc1ccc2ccc3cccnc3c2n1)c1ccc(Cl)cc1
700 µM |  | CUPRIC SULFATE
> 100 µM | 0.023 µM | Cc1ccc(C(=O)Nc2ccc3ccc4cccnc4c3n2)cc1
